Source: PubChem (The Scripps Research Institute Molecular Screening Center)
STAT3 activator – increases IL-6 driven STAT3 reporter signal; U3A cells, IL-6 STAT3-luciferase reporter, luminescence; 100% = signal with IL-6 EC80 alone; activation (% of control), % at 5.6 µM; 190,000 tested, 0.91% active; AID 871;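 active = activation above the screen-wide mean of compound activation plus 3 SD, cut at about 130% in these data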
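Material: human STAT1-deficient U3A cells with stable STAT3-luciferase reporter / Probe or stimulus: IL-6 stimulus at 33 ng/mL final / Schedule: 1 h compound pre-exposure, 6 h IL-6 stimulation, 37 °C / Technique: luminescence / Read-out basis: percent of IL-6-only median luminescence / Control set: IL-6-only high control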
HSP90 refold inh – inhibitors of HSP90 luciferase refolding in rabbit reticulocyte lysate | luciferase refolding luminescence, 3 h | inhibition, % at 5.6 µM | 290,000 tested, 0.91% active;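 active = inhibition above the screen-wide mean plus 3 SD, computed separately per campaign, cut at about 16% in these data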;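 also: inhibitors lower the luminescence because luciferase stays unfolded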
STAT1 inh – STAT1 signaling inhibition; NIH 3T3 STAT1-luciferase reporter, IFN-gamma, luminescence; inhibition, % at 5.5 µM; 200,000 tested, 0.35% active; AID 920;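 active = inhibition above a set limit, the mean inhibition across all tested compounds plus 3 SD, cut at about 34% in these data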
STAT3 inh – STAT3 signaling inhibition; U3A cells, IL-6 STAT3-luciferase reporter, luminescence; host cell line lacks STAT1; AID 862; 190,000 tested, 0.89% active; inhibition, % at 5.5 µM;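 active = inhibition above the mean inhibition across all screened compounds plus 3 SD, cut at about 44% in these data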
Of the large screens only hits and unclear results are named; the others gave an inactive call. Most compounds without a hit are left out; they make up all but 2% or so of the library.

O=C1NCC(=O)N2C(c3ccccc3)c3[nH]c4ccccc4c3C[C@@H]12 (some centres not stated)	none (no result: STAT3 activator, STAT1 inh, STAT3 inh)
C#CCOCCOCCOCCNc1nc(N2CCN(C(=O)[C@H](CCC(=O)O)n3cc(C(N)CC(C)C)nn3)CC2)nc(N2CCN(C(=O)[C@H](CCC(=O)O)n3cc(C(N)CC(C)C)nn3)CC2)n1 (some centres not stated)	HSP90 refold inh 16.6 (no result: STAT3 activator, STAT3 inh)
CCC1CCCCN1CCCNC(=O)C1CCCN(c2ncnc3c2nc2n3CCCCC2)C1 (configuration not stated)	none (no result: STAT3 activator, STAT1 inh, STAT3 inh)
CNc1nc(N(C)C)nc(N(C)C)n1	STAT3 activator 135.7
CC(=O)Nc1nc2c(ccc3ccccc32)s1	none (no result: STAT3 activator, STAT1 inh, STAT3 inh)
CCc1ccc(NC(=O)c2ccc3nc(N)sc3c2)cc1	none
[O-]/C(=C(\C(=S)Nc1cccc2ccccc12)[n+]1ccccc1)c1ccc2c(c1)OCCO2	STAT3 activator 133.9
CC(=O)NC(NC(=S)Nc1cccc(Br)c1)C(Cl)(Cl)Cl (configuration not stated)	none (no result: STAT3 activator, STAT1 inh, STAT3 inh)
c1ccc2c(c1)[nH]c1c(N3CCSCC3)ncnc12	STAT1 inh 37.8
COc1ccc(CCNc2ncnc3c2oc2ccccc23)cc1OC	STAT3 inh 79.8
O=C(NC(=S)Nc1nc2ccccc2s1)c1ccco1	STAT3 activator 145.6
COc1ccc(CC(NC(C)=O)C(=O)NC2CCN(S(=O)(=O)c3ccccc3)CC2)c(OC)c1 (configuration not stated)	HSP90 refold inh 16.7 (no result: STAT3 activator, STAT1 inh, STAT3 inh)
CC(C)n1cnc2cc(NCc3nc4ccccc4n3C)ccc21	HSP90 refold inh 16.2
O=C(/C=C/Nc1ccc(F)c(F)c1)c1cccs1	none
CCC(CO)Nc1ncnc2c1cnn2-c1ccc(Cl)cc1 (configuration not stated)	HSP90 refold inh 26.7
CCCC(=O)Nc1nc(-c2ccc3c(c2)CCN3S(C)(=O)=O)cs1	none
O=C(NCc1ccccn1)c1ccc(OC2CCN(Cc3ccc(Cl)s3)CC2)cc1	none (no result: STAT3 activator, STAT1 inh, STAT3 inh)
COc1ccc(NC(=O)CSc2nc3c([nH]c4ccccc43)c(=O)n2C)cc1	STAT3 activator 135
COc1ccc(OCC(O)CNS(=O)(=O)c2ccc(NC(C)=O)cc2)cc1 (configuration not stated)	none (no result: STAT3 activator, STAT1 inh, STAT3 inh)
CC(C)(C)c1ccc(/C=N/Nc2cccc(C(=O)O)c2)cc1	STAT1 inh 37.8, STAT3 inh 45.9
Cc1cc(C(=O)COC(=O)c2cc(O)c3ccccc3c2O)c(C)n1CC1CCCO1 (configuration not stated)	STAT3 activator 146
CN(C)CCNc1ncnc2c1cnn2-c1ccc(Cl)cc1	none
COc1cc(SC)ccc1C(=O)Nc1ccncc1	none
O=C1/C(=C/c2ccccn2)COc2ccccc21	none
Cc1ccccc1NC(=O)c1cccc(N2C(=O)C3C4CC(C(Br)C4Br)C3C2=O)c1 (configuration not stated)	none (no result: STAT3 activator, STAT1 inh, STAT3 inh)
Cc1cccn2c(N)c(-c3ccccc3)nc12	STAT3 activator 134
Cc1ccc(C(=O)Nc2cc(C(C)C)c(O)c(C(C)C)c2)cc1	none
Clc1ccccc1OCc1nnc(-c2ccccc2)o1	STAT3 activator 143.6
Cn1c(SCC(=O)NCc2ccc(F)cc2)nc2c([nH]c3ccccc32)c1=O	STAT3 activator 133
COC(=O)CCn1nnc(-c2cccs2)n1	none
O=C(CN1C(=O)S/C(=C\c2ccccc2)C1=O)NNC(=O)c1ccccc1O	none
C/C(=N\Nc1ncc(Cl)cc1Cl)c1ccccn1	STAT1 inh 69, STAT3 inh 94
CN(Cc1ccccc1)c1ncc(C=O)s1	none
C/C(=N\Nc1nc2c(s1)CCCC2)c1ccccc1	STAT3 activator 184.4, HSP90 refold inh 16.4
CCCn1c(NC(=O)c2ccc(Br)cc2)nc2ccccc21	STAT3 activator 133.8
CN1C=C/C(=C\c2cc[n+](C)c3ccccc23)c2ccccc21	HSP90 refold inh 16.6
C/C(=N\Nc1cccc2cccnc12)c1ccccn1	STAT1 inh 41, STAT3 inh 68
NS(=O)(=O)c1ccc(CCNC(=O)C(c2ccccc2)c2ccccc2)cc1	none (no result: STAT3 activator, STAT1 inh, STAT3 inh)
OCCCNc1ncnc2c1cnn2-c1ccc(Cl)cc1	HSP90 refold inh 16.5 (no result: STAT3 activator, STAT1 inh, STAT3 inh)
Cc1sc(NC(=O)c2ccc(Cl)s2)c(C(N)=O)c1C	STAT3 activator 159
O=C(Cc1csc(Nc2nc(=S)[nH]c3ccccc23)n1)NCc1cccc(Cl)c1	none
O=C1CCC2S/C(=C/Nc3ccc(C(F)(F)F)cc3)C(=O)N12 (configuration not stated)	STAT1 inh 66.5, STAT3 inh 78.5
Oc1ccc(Br)cc1-c1cc(-c2ccccc2Cl)[nH]n1	none (no result: STAT3 activator, STAT1 inh, STAT3 inh)
Fc1ccc2[nH]c3c(N4CCc5ccccc5C4)ncnc3c2c1	none (no result: STAT3 activator, STAT1 inh, STAT3 inh)
OCCC1CN(Cc2ccc(Oc3ncccn3)cc2)CCN1Cc1ccc(F)c(F)c1 (configuration not stated)	none (no result: STAT3 activator, STAT1 inh, STAT3 inh)
COc1cc(SC)ccc1C(=O)Nc1ccccc1C#N	STAT3 activator 133.5
CCN1CCN(c2cc(C)c3cc(NC(=S)N4CC(C)CC(C)C4)ccc3n2)CC1 (configuration not stated)	none
O=C(Nc1nc2c(s1)CCCC2)Oc1ccccc1	none
Cc1ccc(S(=O)(=O)NNC(=O)C(=O)NNS(=O)(=O)c2ccc(C)cc2)cc1	none
Cc1ccc(/C=C2\OC(=O)c3ccccc32)cc1	STAT3 activator 157
N#Cc1c(SCc2nc3ccccc3[nH]2)nc2c(c1C(F)(F)F)CCC2	STAT3 activator 174
O=C(O)CCn1cc(/C=C/C(=O)c2ccc(Cl)cc2)c(-c2ccc(Br)cc2)n1	none
COc1ccc2nc(NC(=S)NC(=O)c3ccco3)sc2c1	none
COC1=C(OC)C(=O)C(CCCCCCCCCCO)=C(C)C1=O	HSP90 refold inh 27 (no result: STAT3 activator, STAT1 inh, STAT3 inh)
CCOC(=O)COn1c(=O)c(-c2cc3ccccc3o2)[n+]([O-])c2ccccc21	STAT3 activator 151
COc1ccc(CCNS(=O)(=O)c2ccc(-n3cnnn3)cc2)cc1OC	none (no result: STAT3 activator, STAT1 inh, STAT3 inh)
CC(C)n1c(SCC(=O)NC2CCCCC2)nnc1-c1ccco1	none (no result: STAT3 activator, STAT1 inh, STAT3 inh)
CCSc1ncnc2c1oc1ccccc12	none
O=C(CSc1nncc2ccccc12)Nc1cccc(O)c1	none (no result: STAT3 activator, STAT1 inh, STAT3 inh)
CCc1cc(OCCCCNCc2ccccc2)ccc1Cl	none
CC1=NN(c2ccc(C)cc2C)C(=O)C1C(c1ccccc1)C1C(=O)N(c2ccc(C)cc2C)N=C1C (configuration not stated)	none
COc1ccc(-c2ccc(=O)n(Cc3ccc([N+](=O)[O-])cc3)n2)cc1	STAT3 activator 133.7
NC(=O)c1cc(S(=O)(=O)N2CCOCC2)cs1	none (no result: STAT3 activator, STAT1 inh, STAT3 inh)
CN1CCN(NC(=O)CN2C(=O)/C(=C/c3c(Cl)cccc3Cl)SC2=S)CC1	STAT3 activator 135
O=C(CSc1nccn1-c1ncc(C(F)(F)F)cc1Cl)c1ccc(Br)cc1	STAT3 activator 161.7
Cc1ccc(C(=O)C2=C(O)C(=O)N(Cc3ccccc3)C2c2cccnc2)o1 (configuration not stated)	STAT1 inh 37
CCn1cnc2cc(NCc3nc4ccccc4n3C)ccc21	none
Cn1c(-c2sc(=S)n(-c3ccccc3)c2N)nc2ccccc21	STAT3 activator 133.4
